One experiment has as its system Aspergillus niger. As to the kind of experiment: Antifungal activity against Aspergillus niger ATCC 6275 after 72 hrs by serial dilution assay. The experiment is classed as functional. The following applies: ATCC 6275, 72 h. Summed up:
(§1)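 Modified microdilution: fungal spores washed off malt agar with sterile 0.85% saline plus 0.1% Tween 80, adjusted to about 1.0×10^5 per 100 µL well. Compounds in 5% DMSO (0.001-1.0 mg/ml) in malt broth; 72 h at 28°C on rotary shaker (160 rpm). MIC is lowest concentration without visible growth under binocular microscope. Bifonazole and ketoconazole controls (1-3500 µg/mL); three independent experiments in duplicate.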

The subject of the next experiment is Enterobacter cloacae. Briefly: Antibacterial activity against Enterobacter cloacae after 24 hrs by INT dye based microdilution assay. The experiment is classed as functional. The gist of the method: (§2)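 Broth microdilution in tryptic soy broth: overnight bacterial culture adjusted to 1×10^5 CFU/mL, 1.0×10^4 CFU per well; compounds dissolved in 5% DMSO, tested at 0.001-1.0 mg/ml; 24 h at 37°C. Streptomycin and ampicillin as positive controls, 5% DMSO as negative control; duplicate, repeated three times.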

Experiment [1] relates to Escherichia coli. As to the kind of experiment: Antibacterial activity against Escherichia coli ATCC 35210 after 24 hrs by INT dye based microdilution assay. The format is functional. Particulars: ATCC 35210, 24 h. The gist of the method: as §2
In a further experiment the test system is Aspergillus fumigatus. Briefly: Antifungal activity against Aspergillus fumigatus isolate 1022 after 72 hrs by serial dilution assay. The format is functional. Particulars: isolate 1022, 72 h. The gist of the method: as §1
The next experiment concerns Aspergillus ochraceus. Briefly: Antifungal activity against Aspergillus ochraceus ATCC 12066 after 72 hrs by serial dilution assay. The format is functional. The following applies: ATCC 12066, 72 h. The gist of the method: as §1
Another experiment has as its system Penicillium ochrochloron. Briefly: Antifungal activity against Penicillium ochrochloron ATCC 9112 after 72 hrs by serial dilution assay. The format is functional. The following applies: ATCC 9112, 72 h. The gist of the method: as §1
In experiment [2] the test system is Staphylococcus aureus. Briefly: Antibacterial activity against Staphylococcus aureus ATCC 6538 after 24 hrs by INT dye based microdilution assay. The following applies: ATCC 6538, 24 h. The format is functional. Summed up: as §2
Another experiment deals with Bacillus cereus. Briefly: Antibacterial activity against Bacillus cereus after 24 hrs by INT dye based microdilution assay. The experiment is classed as functional. Summed up:
as §2

The subject of the next experiment is Trichoderma viride. Briefly: Antifungal activity against Trichoderma viride IAM 5061 after 72 hrs by serial dilution assay. The experiment is classed as functional. The following applies: IAM 5061, 72 h. Summed up: as §1
The subject of experiment [3] is Pseudomonas aeruginosa. Briefly: Antibacterial activity against drug-resistant Pseudomonas aeruginosa after 24 hrs by INT dye based microdilution assay. The experiment is classed as functional. The gist of the method:
(§3)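 Broth microdilution in tryptic soy broth. Overnight culture adjusted to 1×10^5 CFU/mL, giving 1.0×10^4 CFU per well. Compounds dissolved in 5% DMSO and tested at 0.001-1.0 mg/ml. Plates incubated 24 h at 37°C. INT (0.2 mg/mL) then added, with 30 min at 37°C. Duplicate, repeated three times.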

Another experiment concerns Listeria monocytogenes. Briefly: Antibacterial activity against Listeria monocytogenes NCTC 7973 after 24 hrs by INT dye based microdilution assay. The experiment is classed as functional. Particulars: NCTC 7973, 24 h. The gist of the method: as §2
For a further experiment, the system named is Penicillium verrucosum. As to the kind of experiment: Antifungal activity against Penicillium cyclopium var verucosum after 72 hrs by serial dilution assay. The experiment is classed as functional. Summed up: as §1
The subject of experiment [4] is Staphylococcus aureus. As to the kind of experiment: Antibacterial activity against methicillin-resistant Staphylococcus aureus after 24 hrs by INT dye based microdilution assay. The format is functional. The gist of the method: as §3
Another experiment has as its system Talaromyces funiculosus. As to the kind of experiment: Antifungal activity against Penicillium funiculosum ATCC 36839 after 72 hrs by serial dilution assay. The experiment is classed as functional. Particulars: ATCC 36839, 72 h. The gist of the method:
as §1

The subject of the next experiment is Aspergillus versicolor. Briefly: Antifungal activity against Aspergillus versicolor ATCC 11730 after 72 hrs by serial dilution assay. The experiment is classed as functional. Particulars: ATCC 11730, 72 h. Summed up:
as §1

For experiment [5], the system named is Pseudomonas aeruginosa. As to the kind of experiment: Antibacterial activity against Pseudomonas aeruginosa ATCC 27853 after 24 hrs by INT dye based microdilution assay. The format is functional. The following applies: ATCC 27853, 24 h. Summed up: as §2
Another experiment has as its system Micrococcus flavus. As to the kind of experiment: Antibacterial activity against Micrococcus flavus ATCC 10240 after 24 hrs by INT dye based microdilution assay. Particulars: ATCC 10240, 24 h. The format is functional. Summed up:
as §2

The test system of experiment [6] is Escherichia coli. Briefly: Antibacterial activity against drug-resistant Escherichia coli after 24 hrs by INT dye based microdilution assay. The experiment is classed as functional. The gist of the method: as §3
Another experiment relates to Salmonella typhimurium. Briefly: Antibacterial activity against Salmonella typhimurium ATCC 13311 after 24 hrs by INT dye based microdilution assay. The following applies: Salmonella enterica, ATCC 13311, 24 h. The format is functional, Salmonella enterica subsp. enterica serovar Typhimurium. The gist of the method: as §2
For a further experiment, the system named is Candida albicans. Briefly: Antifungal activity against Candida albicans after 72 hrs by serial dilution assay. The format is functional. Summed up: as §1

≈ marks a conversion by molar mass, not a printed value.

Consider `Cc1ccc(/C=C2/S/C(=N/c3nnc(C45CC6CC(CC(C6)C4)C5)s3)NC2=O)cc1`, for which the MIC in the experiment with Aspergillus niger worked out at 183 µM (≈ 79.9 µg/mL); against Enterobacter cloacae it was 115 µM (≈ 50 µg/mL); in the experiment on Escherichia coli [1] it was 0.115 µM (≈ 0.05 µg/mL); with Aspergillus fumigatus it was 367 µM (≈ 160 µg/mL); against Aspergillus ochraceus, 183 µM (≈ 79.9 µg/mL); against Penicillium ochrochloron it was 183 µM (≈ 79.9 µg/mL). The MIC against Staphylococcus aureus [2] is 0.115 µM (≈ 0.05 µg/mL); against Bacillus cereus it was 115 µM (≈ 50 µg/mL); in the experiment with Trichoderma viride, 367 µM (≈ 160 µg/mL); with Pseudomonas aeruginosa [3], 115 µM (≈ 50.1 µg/mL); against Listeria monocytogenes, 59.3 µM (≈ 25.9 µg/mL); in the experiment with Penicillium verrucosum it was 0.183 µM (≈ 0.0801 µg/mL). In addition, the MIC is 0.115 µM (≈ 0.0501 µg/mL) in the experiment on Staphylococcus aureus [4]; 183 µM (≈ 79.9 µg/mL) in the experiment with Talaromyces funiculosus; 183 µM (≈ 79.9 µg/mL) in the experiment on Aspergillus versicolor; 115 µM (≈ 50 µg/mL) in the experiment on Pseudomonas aeruginosa [5]; 115 µM (≈ 50 µg/mL) against Micrococcus flavus; 0.115 µM (≈ 0.0501 µg/mL) against Escherichia coli [6]. The same compound registered an MIC with Salmonella typhimurium of 59.3 µM (≈ 25.9 µg/mL).
Regarding `O=C1N/C(=N\c2nnc(C34CC5CC(CC(C5)C3)C4)s2)S/C1=C/c1ccc(Cl)cc1`, the MIC against Aspergillus niger was determined as 137 µM (≈ 62.6 µg/mL); with Enterobacter cloacae it was 137 µM (≈ 62.6 µg/mL); in the experiment on Escherichia coli [1], 0.274 µM (≈ 0.125 µg/mL); against Aspergillus fumigatus it was 137 µM (≈ 62.6 µg/mL); in the experiment on Aspergillus ochraceus it was 68 µM (≈ 31.1 µg/mL); in the experiment with Penicillium ochrochloron, 137 µM (≈ 62.6 µg/mL). The MIC in the experiment on Staphylococcus aureus [2] is 0.137 µM (≈ 0.0626 µg/mL); with Bacillus cereus it was 137 µM (≈ 62.6 µg/mL); in the experiment on Trichoderma viride it was 68 µM (≈ 31.1 µg/mL); in the experiment on Listeria monocytogenes it was 274 µM (≈ 125 µg/mL); in the experiment with Candida albicans it was 274 µM (≈ 125 µg/mL); against Talaromyces funiculosus, 137 µM (≈ 62.6 µg/mL). In addition, the minimum inhibitory concentration (MIC) against Aspergillus versicolor amounted to 68 µM (≈ 31.1 µg/mL); in the experiment on Pseudomonas aeruginosa [5], 33 µM (≈ 15.1 µg/mL); in the experiment with Micrococcus flavus, 328 µM (≈ 150 µg/mL); with Salmonella typhimurium, 33 µM (≈ 15.1 µg/mL).
For the compound `O=C1N/C(=N\c2nnc(C34CC5CC(CC(C5)C3)C4)s2)S/C1=C/c1ccc(O)cc1`, the MIC with Aspergillus niger was found to be 142 µM (≈ 62.3 µg/mL); in the experiment on Enterobacter cloacae, 34 µM (≈ 14.9 µg/mL); in the experiment on Escherichia coli [1], 0.091 µM (≈ 0.0399 µg/mL); in the experiment on Aspergillus fumigatus it was 142 µM (≈ 62.3 µg/mL); with Aspergillus ochraceus, 71 µM (≈ 31.1 µg/mL); in the experiment with Penicillium ochrochloron, 142 µM (≈ 62.3 µg/mL). Further, the MIC worked out at 0.068 µM (≈ 0.0298 µg/mL) in the experiment with Staphylococcus aureus [2]; 34 µM (≈ 14.9 µg/mL) with Bacillus cereus; 71 µM (≈ 31.1 µg/mL) with Trichoderma viride; 284 µM (≈ 125 µg/mL) in the experiment on Listeria monocytogenes; 284 µM (≈ 125 µg/mL) in the experiment with Candida albicans; 71 µM (≈ 31.1 µg/mL) in the experiment with Talaromyces funiculosus. The MIC with Aspergillus versicolor was 71 µM (≈ 31.1 µg/mL); against Pseudomonas aeruginosa [5] it was 34 µM (≈ 14.9 µg/mL); against Micrococcus flavus it was 142 µM (≈ 62.3 µg/mL); against Salmonella typhimurium it was 34 µM (≈ 14.9 µg/mL).
For the compound `COc1ccc(/C=C2/S/C(=N/c3nnc(C45CC6CC(CC(C6)C4)C5)s3)NC2=O)cc1`, the MIC came to 179 µM (≈ 81 µg/mL) in the experiment on Aspergillus niger; 99.5 µM (≈ 45 µg/mL) in the experiment with Enterobacter cloacae; 0.0995 µM (≈ 0.045 µg/mL) with Escherichia coli [1]; 99.8 µM (≈ 45.2 µg/mL) with Aspergillus fumigatus; 99.8 µM (≈ 45.2 µg/mL) against Aspergillus ochraceus; 99.8 µM (≈ 45.2 µg/mL) against Penicillium ochrochloron. In addition, the MIC against Staphylococcus aureus [2] is 0.0448 µM (≈ 0.0203 µg/mL); against Bacillus cereus, 99.5 µM (≈ 45 µg/mL); against Trichoderma viride it was 179 µM (≈ 81 µg/mL); against Pseudomonas aeruginosa [3], 111 µM (≈ 50.1 µg/mL); against Listeria monocytogenes, 44.8 µM (≈ 20.3 µg/mL); with Penicillium verrucosum, 0.0998 µM (≈ 0.0452 µg/mL). For the same compound, the MIC against Staphylococcus aureus [4] stood at 0.111 µM (≈ 0.0501 µg/mL); with Talaromyces funiculosus, 99.8 µM (≈ 45.2 µg/mL); against Aspergillus versicolor, 99.8 µM (≈ 45.2 µg/mL); against Pseudomonas aeruginosa [5], 99.5 µM (≈ 45 µg/mL); in the experiment on Micrococcus flavus, 99.5 µM (≈ 45 µg/mL); against Escherichia coli [6] it was 0.0553 µM (≈ 0.025 µg/mL). In the experiment on Salmonella typhimurium, this compound returned an MIC of 44.8 µM (≈ 20.3 µg/mL).
With `c1ccc(-c2ccc(C(c3ccccc3)n3ccnc3)cc2)cc1` (stereo not drawn) [BIFONAZOLE], the MIC against Aspergillus niger turned out to be 480 µM (≈ 149 µg/mL); in the experiment with Aspergillus fumigatus, 480 µM (≈ 149 µg/mL); in the experiment on Aspergillus ochraceus, 480 µM (≈ 149 µg/mL); against Penicillium ochrochloron it was 480 µM (≈ 149 µg/mL); against Trichoderma viride, 640 µM (≈ 199 µg/mL); against Penicillium verrucosum, 0.322 µM (≈ 0.0999 µg/mL). For the same compound, the MIC in the experiment with Candida albicans was 322 µM (≈ 99.9 µg/mL); against Talaromyces funiculosus, 640 µM (≈ 199 µg/mL); in the experiment with Aspergillus versicolor, 480 µM (≈ 149 µg/mL).
In the case of `CC(=O)N1CCN(c2ccc(OCC3COC(Cn4ccnc4)(c4ccc(Cl)cc4Cl)O3)cc2)CC1` (stereo not drawn) [KETOCONAZOLE], the MIC in the experiment on Aspergillus niger turned out to be 380 µM (≈ 202 µg/mL); in the experiment with Aspergillus fumigatus, 380 µM (≈ 202 µg/mL); with Aspergillus ochraceus, 380 µM (≈ 202 µg/mL); against Penicillium ochrochloron, 3800 µM (≈ 2020 µg/mL); against Trichoderma viride, 4750 µM (≈ 2520 µg/mL); with Penicillium verrucosum, 0.376 µM (≈ 0.2 µg/mL). Also, the minimal inhibitory concentration (MIC) in the experiment with Candida albicans was 376 µM (≈ 200 µg/mL); in the experiment on Talaromyces funiculosus it was 380 µM (≈ 202 µg/mL); in the experiment on Aspergillus versicolor, 2850 µM (≈ 1510 µg/mL).
